An excerpt weighted towards active compounds, which were near 4.6% of everything screened.
CHO parental Ca – counter-screen for OX1R antagonists: effect in parental CHO cells | parental CHO-K1, ATP-induced calcium, Fluo-8 fluorescence | inhibition, % at 5.6 µM | hit rate 0.63% among 330,000;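 active = inhibition above that plate's mean sample inhibition plus 3 SD, cut at about 26% in these data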;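 note: 0% = ATP-challenged DMSO wells and 100% = DMSO wells without ATP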
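Material: parental CHO cells / Compound: single nominal dose of 5.6 µM per compound / Signal: Fluo-8 fluorescence / Replicates: singlicate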
TAAR1 agonist – agonists of human TAAR1 | Q96RJ0 | CHO RD-HGA16 TAAR1, Fluo-8 calcium fluorescence; vehicle wells 0%, saturating PEA agonist 100% | activation, % at 3 µM | hit rate 0.99% among 360,000 | AID 624467;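 active = activation above the mean activation of all test compounds in the run plus 3 SD, cut at about 38% in these data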
Target sequence (Q96RJ0 whole entry, looked up): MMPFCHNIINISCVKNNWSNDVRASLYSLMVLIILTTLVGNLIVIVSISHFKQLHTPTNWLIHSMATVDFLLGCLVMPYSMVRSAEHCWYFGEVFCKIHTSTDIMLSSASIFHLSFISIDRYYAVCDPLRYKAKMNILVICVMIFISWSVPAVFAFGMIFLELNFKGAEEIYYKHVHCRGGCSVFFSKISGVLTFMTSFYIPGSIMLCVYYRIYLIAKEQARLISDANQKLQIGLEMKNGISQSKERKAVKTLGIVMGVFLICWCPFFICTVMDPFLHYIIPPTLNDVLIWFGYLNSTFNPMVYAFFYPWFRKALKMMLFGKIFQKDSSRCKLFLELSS
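Test system: RD-HGA16 (CHO) cells co-expressing Gα16 and hTAAR1 / Benchmarks: DMSO vehicle as 0%, PEA at EC100 as 100% / Repeats: no replicates (n 1) / Measure: % activation from peak over basal fluorescence ratio, DMSO-to-PEA scaled / Timing: 17-24 h plating, Fluo-8 75 min 37 °C, 30 min RT / Technique: kinetic Fluo-8 calcium fluorescence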
GPR7 antagonist – blocks human GPR7 receptor signaling. P48145. GPR7-expressing cells, fluorescence antagonist assay. inhibition, % at 4.4 µM. hit rate 1.1% among 290,000; in the data active = inhibition above about 16%, passing the limit was not always enough;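 note: cells stimulated with the agonist NPW; 0% = agonist with vehicle and 100% = vehicle without agonist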
OX1R antag-1 – antagonists of human orexin 1 receptor. O43613. CHO/OX1R cells, Fluo-8 calcium fluorescence, orexin A. inhibition, % at 5 µM. hit rate 0.43% among 330,000. AID 434989;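 active = inhibition above its plate's threshold, mean inhibition of all tested compounds on the plate plus 3 SD, cut at about 37% in these data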;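 note: 0% = orexin A challenge wells and 100% = SB-334867-A antagonist wells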
OX1R antag-2 – blocks the human orexin 1 receptor | AID 485270 | O43613 | hit rate 1.8% among 330,000 | inhibition, % at 6.6 µM | OX1R-expressing cells, FRET antagonist read-out; in the data active = inhibition mostly above about 38%, no sharp cut-off; inactive = mostly below about 40%;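 note: 0% = agonist challenge alone and 100% = reference antagonist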
TAAR1 antag – antagonists of human TAAR1 | AID 624466 | hit rate 1.5% among 360,000 | CHO RD-HGA16 TAAR1, Fluo-8 calcium fluorescence, antagonist | inhibition, % at 3 µM;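 active = inhibition above a per-plate cutoff, the mean inhibition of test compounds on that plate plus 3 SD, cut at about 49% in these data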;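 note: 0% = DMSO plus EC80 beta-PEA response and 100% = DMSO alone without agonist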
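Assay system: CHO-derived RD-HGA16 cells stably expressing human TAAR1 plus Gα16. Timing: 140 s kinetic read after compound, 140 s after agonist. Technique: kinetic Fluo-8 calcium fluorescence measurement. Measure: % inhibition of agonist calcium response.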
Numbers without * were called inactive; nt = no result shown.

SMILES	CHO parental Ca	TAAR1 agonist	GPR7 antagonist	OX1R antag-1	OX1R antag-2	TAAR1 antag
c1ccc(CNc2nc(NCCOc3ccccc3)c3sccc3n2)cc1	nt	58.8*	nt	nt	nt	94.6*
CCOC(=O)c1c(NS(C)(=O)=O)sc2c1CCC(C)C2 (stereo unspecified)	-20.8	-1.5	-16.6	-20.5	4.7	-11.2
C/C(=N\NC(=S)NC1CCCCC1)c1ccc(OC(F)F)cc1OC(F)F	40.8*	0.3	-9.1	28.0	37.2	23.2
N#Cc1c(C(F)(F)F)cc(Cc2ccccc2)nc1SCC(=O)NCC(=O)O	-5.3	0.2	nt	-7.2	3.2	-4.2
O=C(Nc1ccc2c(c1)OCO2)c1cnn2cccnc12	-2.5	10.2	17.2*	0.8	-1.1	-5.6
Cc1cc(C)n(-c2nc(Nc3ccccc3C)nc(-n3nc(C)cc3C)n2)n1	25.7	39.1*	6.3	26.9	14.4	87.5*
CCN(CC)C(=O)c1oc2ccc(S(=O)(=O)N3CC(C)CC(C)C3)cc2c1C (stereo unspecified)	41.0*	6.3	3.8	33.3	60.1	-1.0
C[C@H](O)[C@@H]1C(=O)N2CCc3c([nH]c4c(-c5ccccc5)cccc34)[C@@H]2C[C@@H]1N(C)C(=S)Nc1ccc(C#N)cc1	nt	3.9	nt	nt	nt	5.8
COc1ccc(-c2cc(C(=O)Nc3cc(OC)cc(C(=O)Nc4cccc(C(F)(F)F)c4)c3)[nH]n2)cc1	32.4*	9.7	nt	21.9	19.9	54.7*
CC1(C)CCN2CCC(C)(C)c3c(O)ccc1c32	38.4*	23.6	22.5	40.5*	14.4	17.4
CCOc1ccc(Cn2nnc(C(=O)NCc3ccc(OC)cc3)c2N)cc1	-2.8	49.5*	-0.2	4.2	15.3	12.6
O=C(CSCC(=O)N1CCCCC1)Nc1nc(-c2ccc(Cl)s2)cs1	30.1*	1.2	3.8	-12.8	20.4	54.5*
Cc1ccc(C(=O)c2cnc3ccccc3c2-c2ccccc2)cc1	-19.4	11.2	8.6	-2.1	26.2	36.5
CC(=O)c1cccc(NC(=O)c2cccc(S(=O)(=O)N3CCOCC3)c2)c1	-15.7	0.9	-2.9	-7.4	8.7	-2.6
O=C(Nc1nnc(CCN2CCOCC2)s1)c1ccccc1	-10.4	4.3	-1.1	-8.0	13.5	-15.5
COCCNCCCOc1ccc(C(C)(C)c2ccccc2)cc1	-12.8	23.6	-5.3	-11.6	21.1	-20.8
Cc1ccc(S(=O)(=O)N2C(c3cccc(Cl)c3)CC=C(C(=O)O)C2c2cccc(Cl)c2)cc1 (stereo unspecified)	nt	1.5	nt	nt	nt	2.0
CCOc1cc(-c2nc3ccccn3c2NCC2CCCO2)ccc1O (stereo unspecified)	1.5	24.4	13.5	-11.8	9.2	56.9*
CC(=O)Nc1ccc(-c2cc3ccccc3o2)cc1	7.0	1.7	19.8*	16.3	23.7	33.2
CCC(=O)Nc1ccc(C(=O)CN2CCC(C)CC2)cc1	-13.4	nt	-5.7	-17.1	13.7	nt
CC(C)(C)CC(C)(C)N=C1NS(=O)(=O)c2cc([N+](=O)[O-])ccc21	-12.6	12.4	-12.7	-1.5	34.3	-5.1
O=C(Cn1c(CO)nc2ccccc21)NCCc1ccccc1	-11.4	6.8	-4.6	-9.8	17.6	-31.1
CCCCCn1c(CNC(=O)c2cccs2)nc2ccccc21	22.2	0.2	-14.4	7.3	55.8*	-0.4
O=C(Nc1ccncc1)c1ccc(Cl)c(S(=O)(=O)N2CCc3ccccc32)c1	43.7*	15.1	nt	34.3	49.6*	62.9*
CC(C)N(C(=O)CSc1nc2ccccc2n1Cc1ccccc1)C(C)C	-17.0	2.7	-11.9	-32.8	32.1	3.4
O=S(=O)(Nc1ccc2c(c1)OCCO2)c1ccc2oc3ccccc3c2c1	19.6	8.0	-8.7	-4.0	64.5*	-10.3
O=C(COc1cc2oc(=O)cc(-c3ccccc3)c2cc1Cl)NCCN1CCOCC1	-13.7	6.0	-15.8	7.0	49.0*	-8.1
CCN(CC)C(=O)C1=C(C)N(CCCN2CCCC2=O)C(=O)C(CC(=O)NCCc2ccccn2)C1 (stereo unspecified)	nt	9.6	nt	nt	nt	-25.3
O=C1OC(c2ccccc2)/C(=C(/O)c2ccc(Cl)cc2)C1=O (stereo unspecified)	-20.6	2.4	12.1	-22.8	4.4	5.2

Source: PubChem BioAssay
